A word on the inhibition: it is the share of the control response that was lost under treatment.

For the assay, the target named is 3',5'-cyclic-AMP phosphodiesterase 4B (Homo sapiens) (UniProt Q07343). The experiment in a line: Inhibition of recombinant His-tagged PDE4B using cAMP as substrate at 30 uM preincubated for 15 mins before substrate addition measured after 1 hr by luminescence assay. In short, it runs like this: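 PDE4B cDNA expressed as His-tagged protein in baculovirus-infected Sf9 cells, Ni-NTA purified. 10 ng enzyme preincubated 15 min with compound or DMSO vehicle, then 1 h with 5 µM cAMP, using a PDElight HTS cAMP phosphodiesterase kit. Reaction stopped, detection reagent added for 10 min in the dark, luminescence read. % inhibition = (RLU vehicle − RLU inhibitor)/RLU vehicle × 100.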
Chain of 3',5'-cyclic-AMP phosphodiesterase 4B (Homo sapiens) (Q07343 whole entry): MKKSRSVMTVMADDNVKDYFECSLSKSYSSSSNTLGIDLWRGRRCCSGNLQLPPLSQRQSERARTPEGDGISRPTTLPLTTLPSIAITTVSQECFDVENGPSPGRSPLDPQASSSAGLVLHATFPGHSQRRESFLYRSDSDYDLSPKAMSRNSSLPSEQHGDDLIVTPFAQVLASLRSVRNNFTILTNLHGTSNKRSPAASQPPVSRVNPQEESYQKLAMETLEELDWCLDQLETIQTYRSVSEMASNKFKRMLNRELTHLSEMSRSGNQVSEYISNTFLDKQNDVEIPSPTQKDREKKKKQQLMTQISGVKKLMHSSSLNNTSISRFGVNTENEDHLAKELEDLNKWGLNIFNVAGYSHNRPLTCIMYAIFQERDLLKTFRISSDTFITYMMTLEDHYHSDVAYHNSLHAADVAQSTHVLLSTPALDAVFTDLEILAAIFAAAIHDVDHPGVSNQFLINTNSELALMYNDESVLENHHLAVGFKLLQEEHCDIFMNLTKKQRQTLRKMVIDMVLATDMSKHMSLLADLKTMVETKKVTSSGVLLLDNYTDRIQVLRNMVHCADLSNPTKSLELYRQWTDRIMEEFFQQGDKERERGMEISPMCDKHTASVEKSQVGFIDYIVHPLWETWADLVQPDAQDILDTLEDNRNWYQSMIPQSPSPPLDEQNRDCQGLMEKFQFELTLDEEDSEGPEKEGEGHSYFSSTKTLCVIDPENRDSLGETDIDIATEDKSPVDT
Take `CCOC(=O)c1c(C)nc(OCC)c(C#N)c1-c1ccc(F)cc1`: the inhibition was found to be 42.3%.

`CCOC(=O)c1c(C)nc(OCC)c(C#N)c1-c1ccc(F)cc1F`: the inhibition turned out to be 20.4%.

In the case of `COC(=O)c1c(C)nc(OC)c(C#N)c1-c1ccc(C(F)(F)F)cc1`, the inhibition stood at 23.5%.

Take `CCOC(=O)c1c(C)nc(OCC)c(C#N)c1-c1ccc(OC)cc1`: the inhibition is 65.9%.

Consider `COC(=O)c1c(C)nc(OC)c(C#N)c1-c1ccc(Br)cc1`, for which the inhibition was found to be 44.8%.

In the case of `COC(=O)c1c(C)nc(OC)c(C#N)c1-c1c(F)cc(Br)cc1F`, the inhibition was determined as 22.4%.

With `COC(=O)c1c(C)nc(OC)c(C#N)c1-c1ccc(F)cc1`, the inhibition was 43.2%.

Consider `COC(=O)c1c(C)nc(OC)c(C#N)c1-c1ccc(OC)cc1`, for which the inhibition is 64.1%.

`CCOC(=O)c1c(C)nc(OCC)c(C#N)c1-c1ccc(Br)cc1`: the inhibition came out at 43.7%.

With `COC(=O)c1c(C)nc(OC)c(C#N)c1-c1ccccc1`, the inhibition stood at 38.4%.

Take `COC(=O)c1c(C)nc(OC)c(C#N)c1-c1ccc(F)cc1F`: the inhibition worked out at 21.5%.

For the origin of these results see ChEMBL document CHEMBL1932943, “Montmorillonite K-10 mediated green synthesis of cyano pyridines: Their evaluation as potential inhibitors of PDE4” (Eur J Med Chem, 2012).
